Measured values as given in the M2OR odorant receptor database.
Residue numbers refer to the chain shown, from its start.

Legend:
Details in all cases: stereoisomer not certain
O56A4 I247V = system: T1, O56A4 I247V
T1 sequence (whole entry): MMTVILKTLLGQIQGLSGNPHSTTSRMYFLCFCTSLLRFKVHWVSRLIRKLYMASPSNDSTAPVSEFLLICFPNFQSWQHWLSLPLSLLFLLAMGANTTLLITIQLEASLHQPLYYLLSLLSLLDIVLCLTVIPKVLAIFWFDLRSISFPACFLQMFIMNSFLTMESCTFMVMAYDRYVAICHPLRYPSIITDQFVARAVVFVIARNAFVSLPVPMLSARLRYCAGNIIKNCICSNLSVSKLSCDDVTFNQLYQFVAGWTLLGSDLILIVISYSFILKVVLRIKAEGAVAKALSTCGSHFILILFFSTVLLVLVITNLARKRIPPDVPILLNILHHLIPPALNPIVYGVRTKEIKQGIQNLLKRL
Procedure, shortened: (§1)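 Transient luciferase assays in mammalian cell lines were common, though methods varied by source. The values come from published papers and their supplementary material, with extra details from the original authors when needed. Responsive refers to a measured signal the original authors judged statistically different from baseline, and non-responsive (inactive) to the remainder.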

O56A5 V104L = system: T2, O56A5 V104L
T2 sequence (whole entry): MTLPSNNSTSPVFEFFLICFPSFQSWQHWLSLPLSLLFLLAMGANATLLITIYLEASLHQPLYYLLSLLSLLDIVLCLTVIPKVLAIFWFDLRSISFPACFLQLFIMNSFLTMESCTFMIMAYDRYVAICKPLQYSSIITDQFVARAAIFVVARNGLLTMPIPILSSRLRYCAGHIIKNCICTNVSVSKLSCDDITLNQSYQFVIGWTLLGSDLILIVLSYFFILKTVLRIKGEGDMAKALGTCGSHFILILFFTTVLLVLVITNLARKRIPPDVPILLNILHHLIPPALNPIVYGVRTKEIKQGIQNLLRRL
Procedure, shortened: as §1

O56B1 C106R L214F = system: T3, O56B1 C106R L214F
T3 sequence (whole entry): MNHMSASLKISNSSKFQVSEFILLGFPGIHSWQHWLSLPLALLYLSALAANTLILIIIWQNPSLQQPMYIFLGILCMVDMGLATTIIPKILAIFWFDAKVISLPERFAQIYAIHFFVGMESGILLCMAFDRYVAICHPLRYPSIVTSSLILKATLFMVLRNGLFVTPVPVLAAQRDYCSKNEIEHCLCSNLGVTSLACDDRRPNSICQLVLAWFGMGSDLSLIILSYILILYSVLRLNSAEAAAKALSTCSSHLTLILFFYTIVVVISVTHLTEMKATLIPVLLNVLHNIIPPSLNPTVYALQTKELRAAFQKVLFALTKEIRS
Procedure, shortened: as §1

O56B1 L214F = system: T4, O56B1 L214F
T4 sequence (whole entry): T3 sequence (whole entry) with R106C
Procedure, shortened: as §1

O56B4 = system: T5, O56B4
T5 sequence (whole entry): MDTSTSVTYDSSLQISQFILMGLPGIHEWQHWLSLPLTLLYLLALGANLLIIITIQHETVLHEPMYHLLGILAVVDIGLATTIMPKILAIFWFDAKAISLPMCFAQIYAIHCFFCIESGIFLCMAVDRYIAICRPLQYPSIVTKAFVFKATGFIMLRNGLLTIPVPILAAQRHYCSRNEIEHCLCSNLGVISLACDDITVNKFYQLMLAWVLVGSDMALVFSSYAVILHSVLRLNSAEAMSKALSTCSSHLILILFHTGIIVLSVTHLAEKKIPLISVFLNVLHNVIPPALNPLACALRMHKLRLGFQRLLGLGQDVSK
Procedure, shortened: as §1

O5AC2 = system: T6, O5AC2
T6 sequence (whole entry): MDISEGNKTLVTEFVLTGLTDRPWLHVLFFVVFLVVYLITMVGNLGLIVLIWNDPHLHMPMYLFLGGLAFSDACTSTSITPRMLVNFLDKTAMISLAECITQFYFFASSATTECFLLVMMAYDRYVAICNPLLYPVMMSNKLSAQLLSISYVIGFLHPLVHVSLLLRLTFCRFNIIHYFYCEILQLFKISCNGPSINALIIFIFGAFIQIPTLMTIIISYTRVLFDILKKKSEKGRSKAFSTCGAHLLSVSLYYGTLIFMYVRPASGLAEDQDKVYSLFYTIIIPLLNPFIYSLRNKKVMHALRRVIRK
Procedure, shortened: as §1

O5AK2 M92I = system: T7, O5AK2 M92I
T7 sequence (whole entry): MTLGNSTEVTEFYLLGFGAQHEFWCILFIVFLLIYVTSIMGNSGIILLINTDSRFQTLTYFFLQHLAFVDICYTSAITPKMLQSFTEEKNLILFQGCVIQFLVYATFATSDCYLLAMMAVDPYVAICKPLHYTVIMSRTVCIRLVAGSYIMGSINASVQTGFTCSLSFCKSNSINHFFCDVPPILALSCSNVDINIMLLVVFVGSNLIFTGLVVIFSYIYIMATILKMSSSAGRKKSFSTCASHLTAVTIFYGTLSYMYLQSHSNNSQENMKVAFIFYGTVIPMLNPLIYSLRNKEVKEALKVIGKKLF
Procedure, shortened: as §1

O5AN1 C142Y L289F = system: T8, O5AN1 C142Y L289F
T8 sequence (whole entry): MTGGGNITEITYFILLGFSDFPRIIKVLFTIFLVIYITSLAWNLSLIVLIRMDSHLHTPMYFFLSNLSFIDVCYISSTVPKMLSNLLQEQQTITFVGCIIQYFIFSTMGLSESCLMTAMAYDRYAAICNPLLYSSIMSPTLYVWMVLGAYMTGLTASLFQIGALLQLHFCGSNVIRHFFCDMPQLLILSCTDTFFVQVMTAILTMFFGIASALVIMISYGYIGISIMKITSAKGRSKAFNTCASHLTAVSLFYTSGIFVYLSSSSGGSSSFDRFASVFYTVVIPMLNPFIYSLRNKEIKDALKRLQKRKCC
Procedure, shortened: as §1

O5AN1 L289F = system: T9, O5AN1 L289F
T9 sequence (whole entry): T8 sequence (whole entry) with Y142C
Procedure, shortened: as §1

O5AP2 A105T = system: T10, O5AP2 A105T
T10 sequence (whole entry): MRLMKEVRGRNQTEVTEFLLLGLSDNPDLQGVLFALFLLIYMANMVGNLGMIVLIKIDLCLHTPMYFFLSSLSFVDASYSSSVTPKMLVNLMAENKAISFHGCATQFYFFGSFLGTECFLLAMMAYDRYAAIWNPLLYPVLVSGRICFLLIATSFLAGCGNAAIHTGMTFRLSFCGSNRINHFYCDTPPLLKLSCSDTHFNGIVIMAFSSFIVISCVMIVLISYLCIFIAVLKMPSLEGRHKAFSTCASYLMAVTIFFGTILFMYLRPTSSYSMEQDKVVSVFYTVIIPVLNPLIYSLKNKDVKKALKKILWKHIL
Procedure, shortened: as §1

O5AU1 = system: T11, O5AU1
T11 sequence (whole entry): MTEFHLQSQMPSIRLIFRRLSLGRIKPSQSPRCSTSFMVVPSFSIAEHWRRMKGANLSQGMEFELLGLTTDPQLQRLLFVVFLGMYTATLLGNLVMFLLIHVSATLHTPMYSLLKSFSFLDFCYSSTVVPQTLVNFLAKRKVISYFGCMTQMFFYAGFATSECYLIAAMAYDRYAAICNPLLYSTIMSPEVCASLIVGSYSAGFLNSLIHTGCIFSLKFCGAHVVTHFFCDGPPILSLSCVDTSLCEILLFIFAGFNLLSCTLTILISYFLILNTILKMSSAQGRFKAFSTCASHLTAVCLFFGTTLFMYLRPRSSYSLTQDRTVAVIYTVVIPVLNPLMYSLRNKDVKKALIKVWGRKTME
Procedure, shortened: as §1

O5H14 = system: T12, O5H14
T12 sequence (whole entry): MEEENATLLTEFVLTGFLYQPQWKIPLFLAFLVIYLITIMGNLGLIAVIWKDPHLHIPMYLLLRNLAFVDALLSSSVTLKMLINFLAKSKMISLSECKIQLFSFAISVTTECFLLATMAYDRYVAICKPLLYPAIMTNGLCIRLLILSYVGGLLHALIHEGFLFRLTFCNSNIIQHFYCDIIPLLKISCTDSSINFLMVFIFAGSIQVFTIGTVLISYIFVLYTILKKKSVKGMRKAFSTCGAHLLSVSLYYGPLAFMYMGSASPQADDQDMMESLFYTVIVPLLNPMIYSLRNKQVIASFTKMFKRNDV
Procedure, shortened: as §1

O5H15 V108I S148T T167S = system: T13, O5H15 V108I S148T T167S
T13 sequence (whole entry): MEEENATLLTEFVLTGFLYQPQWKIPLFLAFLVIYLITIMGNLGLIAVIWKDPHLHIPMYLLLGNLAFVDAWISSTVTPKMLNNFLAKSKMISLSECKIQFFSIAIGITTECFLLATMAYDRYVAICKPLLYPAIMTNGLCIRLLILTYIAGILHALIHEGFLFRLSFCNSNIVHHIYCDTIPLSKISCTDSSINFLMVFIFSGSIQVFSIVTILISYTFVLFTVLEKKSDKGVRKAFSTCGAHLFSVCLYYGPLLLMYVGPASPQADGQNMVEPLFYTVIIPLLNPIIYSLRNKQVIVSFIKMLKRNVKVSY
Procedure, shortened: as §1

O6C65 T222A = system: T14, O6C65 T222A
T14 sequence (whole entry): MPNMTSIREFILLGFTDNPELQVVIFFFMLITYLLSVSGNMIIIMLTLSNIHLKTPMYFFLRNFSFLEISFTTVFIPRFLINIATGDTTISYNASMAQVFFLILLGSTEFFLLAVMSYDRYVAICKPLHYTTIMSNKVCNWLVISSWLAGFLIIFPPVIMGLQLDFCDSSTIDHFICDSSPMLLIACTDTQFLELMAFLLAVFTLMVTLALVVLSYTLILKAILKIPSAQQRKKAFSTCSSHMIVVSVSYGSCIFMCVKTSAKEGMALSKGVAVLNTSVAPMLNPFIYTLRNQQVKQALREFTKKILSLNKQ
Procedure, shortened: as §1

O6C70 L181P = system: T15, O6C70 L181P
T15 sequence (whole entry): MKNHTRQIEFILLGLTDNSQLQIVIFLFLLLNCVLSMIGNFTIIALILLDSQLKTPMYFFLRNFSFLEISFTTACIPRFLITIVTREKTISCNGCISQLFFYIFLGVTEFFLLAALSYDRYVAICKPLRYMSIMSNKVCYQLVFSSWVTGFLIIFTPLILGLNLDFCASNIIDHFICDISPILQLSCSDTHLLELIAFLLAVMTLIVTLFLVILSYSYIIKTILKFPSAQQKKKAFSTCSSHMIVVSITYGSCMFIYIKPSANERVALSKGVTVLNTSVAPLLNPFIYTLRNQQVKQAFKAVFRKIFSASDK
Procedure, shortened: as §1

O7E24 S193F P242S = system: T16, O7E24 S193F P242S
T16 sequence (whole entry): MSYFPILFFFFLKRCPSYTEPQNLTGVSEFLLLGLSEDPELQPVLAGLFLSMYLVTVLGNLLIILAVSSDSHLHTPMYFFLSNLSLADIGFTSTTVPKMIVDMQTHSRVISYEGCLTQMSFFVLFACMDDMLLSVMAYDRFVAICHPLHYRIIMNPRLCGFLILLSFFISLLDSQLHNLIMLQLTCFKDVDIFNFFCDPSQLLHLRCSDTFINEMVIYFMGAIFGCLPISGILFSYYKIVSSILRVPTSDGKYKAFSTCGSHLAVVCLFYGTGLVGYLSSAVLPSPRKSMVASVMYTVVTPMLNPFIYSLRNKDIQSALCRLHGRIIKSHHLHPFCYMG
Procedure, shortened: as §1

O7E24 = system: T17, O7E24
T17 sequence (whole entry): T16 sequence (whole entry) with F193S
Procedure, shortened: as §1

OR10A2 (Homo sapiens) = target: T18, OR10A2 (Homo sapiens) (UniProt Q9H208)
T18 sequence (whole entry): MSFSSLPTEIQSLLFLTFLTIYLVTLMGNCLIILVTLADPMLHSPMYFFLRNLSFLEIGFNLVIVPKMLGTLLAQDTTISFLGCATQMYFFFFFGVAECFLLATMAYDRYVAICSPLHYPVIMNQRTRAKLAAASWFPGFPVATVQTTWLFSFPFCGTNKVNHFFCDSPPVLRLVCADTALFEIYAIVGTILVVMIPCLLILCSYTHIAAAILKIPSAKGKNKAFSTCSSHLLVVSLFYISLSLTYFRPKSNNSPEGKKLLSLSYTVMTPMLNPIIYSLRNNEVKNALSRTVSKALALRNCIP
Procedure, shortened: as §1

O5AN1 = system: T19, O5AN1
T19 sequence (whole entry): T8 sequence (whole entry) with K26T, Y142C, F159S, C190S, Q197R, V214I, Y221S, F289L, K309R
Procedure, shortened: as §1

O56A4 = system: T20, O56A4
T20 sequence (whole entry): T1 sequence (whole entry) with V247I
Procedure, shortened: as §1

Measured: odorant receptor agonist call

CCCCCCC=CCCC=O
not listed: O5AN1 | O56A4
inactive: all other assays above

CCCCCCCCCCCCCC(C)=O
inactive: O5AN1

O=C1CCCC=CCCCCCCCCCC1
active: O5AN1

CCC(=O)OCC(C)(C)OC(C)C1CCCC(C)(C)C1 (centres undefined)
inactive: O5AN1

CC1CC=CCCCCCCCCC(=O)C1 (centres undefined)
active: O5AN1

O=C1CCCCCCCCCC1
inactive: O5AN1

CC(=O)c1c(C)c([N+](=O)[O-])c(C(C)(C)C)c([N+](=O)[O-])c1C
inactive: OR10A2 (Homo sapiens)
active: O5AN1

CCC(S)C(C)CO (centres undefined)
inactive: OR10A2 (Homo sapiens)

CC1=C(O)C(=O)C(C)O1 (centres undefined)
not listed: O5AN1
inactive: all other assays above

CCCCCCCC(=O)CCCCCCC
inactive: O5AN1

CCCCC(S)C(C)CO (centres undefined)
inactive: OR10A2 (Homo sapiens)

C1CCCCCCCCCCCCCC1
inactive: O5AN1

O=C1C=CCCCCCCCCCCCCO1
inactive: O5AN1
